Assay outcomes as filed in PubChem BioAssay.
MT1-MMP act inh: MT1-MMP (human) activation inhibition; HT1080 RFP-PRO-GFP cells, GFP/RFP ratio fluorescence, overnight; percent of plate control window, DMSO zero; GFP/RFP ratio change, % at 20 µM; 360,000 compounds, 0.061% hits;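 active = GFP/RFP ratio change of at least 30% with cell ATP level not reduced by more than half and red fluorescence within 50% of control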
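Assay system: HT1080 cells carrying an RFP-PRO-GFP reporter | Dosing: Single dose of 20 µM compound, 1% DMSO final | Incubation: Cells overnight before dosing, compound overnight, 37 °C, 5% CO2 | Evaluation: GFP/RFP fluorescence ratio | Control set: DMSO and RFP-L50D-GFP cell wells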
eIF4H FP inh: inhibitors of RNA binding by human eIF4H | Q15056 | eIF4H fluorescence polarization binding assay | inhibition, % at 35 µM | 290,000 compounds, 0.94% hits | AID 2012;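 also: calls also rest on retests at 20 µM and on dose response follow-up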
MLLE-PAM2 inh: blocks PAM2 peptide binding to the PABP1 MLLE domain; P11940; GST-MLLE / FITC-PAM2 fluorescence polarization; inhibition, % at 20 µM; 360,000 compounds, 0.36% hits; AID 588489; in the data active = inhibition above about 35%, passing the limit was not always enough;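 also: plate controls were DMSO wells with GST-MLLE for no effect and wells lacking GST-MLLE protein for full effect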
Target sequence (P11940 whole entry, looked up, the tested form may be a part): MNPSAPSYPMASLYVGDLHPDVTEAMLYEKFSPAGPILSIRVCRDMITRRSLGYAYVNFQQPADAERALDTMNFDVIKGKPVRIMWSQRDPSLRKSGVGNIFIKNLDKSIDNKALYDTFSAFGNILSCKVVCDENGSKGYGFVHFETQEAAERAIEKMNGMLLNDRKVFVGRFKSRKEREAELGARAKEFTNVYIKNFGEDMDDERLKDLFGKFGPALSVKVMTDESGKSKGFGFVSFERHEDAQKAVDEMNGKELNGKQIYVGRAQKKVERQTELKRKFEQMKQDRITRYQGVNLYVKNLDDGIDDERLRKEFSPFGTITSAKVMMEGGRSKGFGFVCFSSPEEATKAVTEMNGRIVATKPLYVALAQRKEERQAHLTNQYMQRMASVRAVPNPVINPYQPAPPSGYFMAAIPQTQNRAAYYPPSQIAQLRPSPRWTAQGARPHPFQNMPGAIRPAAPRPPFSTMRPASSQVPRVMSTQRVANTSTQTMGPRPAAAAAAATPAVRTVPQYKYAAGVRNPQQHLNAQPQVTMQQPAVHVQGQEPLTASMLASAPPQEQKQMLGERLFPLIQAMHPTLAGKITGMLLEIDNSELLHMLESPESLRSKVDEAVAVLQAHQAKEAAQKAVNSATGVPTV
PABP FP inh: PABP-poly(A) binding inhibition. P11940. PABP-poly(A) RNA binding, fluorescence polarization. calls only at 35 µM. 290,000 compounds, 1% hits;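 also: calls also rest on retests at 20 µM and on dose response follow-up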
SKN-1 block: C. elegans SKN-1 inhibition | 360,000 compounds, 0.49% hits | C. elegans VP596 Pgst-4::GFP/RFP ratio, acrylamide-induced, 24 h | inhibition, % at 21.8 µM;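 active = interference check ratio from 0.5 to 1.5 plus GFP to RFP signal ratio inhibition reaching or exceeding a fixed threshold, cut at about 30% in these data, passing the limit was not always enough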
Active calls of the source: *; i = inactive; ? = inconclusive; / = no result given; + = active, no number. An excerpt weighted towards active compounds, which were near 1.8% of everything screened. Unless noted, no rule for the calls is given here.

SMILES | MT1-MMP act inh | eIF4H FP inh | MLLE-PAM2 inh | PABP FP inh | SKN-1 block
COc1ccc2c(c1)N(C)/C(=C/c1cccc[n+]1C)S2 | -86 | -1 | -138 | i | 2
Cc1ccc(CN(CC(=O)NC2CCCC2)C(=O)CSc2nnc(COc3ccccc3)o2)cc1 | -2 | 4 | 41* | i | 7
CC(Nc1cccc([N+](=O)[O-])c1)C(=O)Nc1ccc(S(=O)(=O)N2CCCC2)cc1 (stereo unspecified) | 6 | / | -1 | / | 2
COc1ccc(C#CC2=CC(=O)CC(C)(C)C2)cc1 | -6 | / | -10 | / | 8
CSc1ncnc2c1ncn2CCCNCCCc1ccccc1 | 6 | / | -4 | / | 0
O=C(NC1=NCCS1)c1csc2ccccc12 | 4 | -4 | 36* | i | 2
CC(C)CC(C(=O)Nc1cccc(O)c1)N1C(=O)c2ccccc2C1=O (stereo unspecified) | 4 | -3 | 5 | i | 4
Clc1ccc(-c2nnc(-c3ccccc3)c(N3CCSCC3)n2)cc1 | -6 | -5 | 3 | i | 38*
CN1C2CCC1CC(NS(=O)(=O)c1ccc(C#N)cc1)C2 (stereo unspecified) | -5 | 9 | -1 | i | 7
CC(C)CSC1=NSC2=NC(=O)/C(=C\c3cccs3)C(=N)N12 | -16 | 51* | -26 | i | 3
Oc1ccc(/C=N/N2CCOCC2)c(O)c1O | 1 | 98* | 33 | + | 3
O=C(OCC(=O)N1N=C(c2ccc(Cl)cc2)CC1c1ccco1)c1ccccc1O (stereo unspecified) | -15 | -12 | 1 | i | 38*
CC(NC(=O)c1ccccc1F)c1nnc(SCC(=O)NC2=NCCS2)n1C (stereo unspecified) | 1 | 90* | -2 | + | 11
O=C(/C=C/NNC(=O)c1ccccc1)c1ccc([N+](=O)[O-])cc1 | 7 | 8 | 18 | i | 3
CC12CCCCN1CCCc1c2[nH]c2ccccc12 (stereo unspecified) | -13 | ? | 40* | ? | 0
Cc1ccc(C(=O)O)cc1-n1c(C)cc(C=O)c1C | 0 | 76 | -1 | i | 3
Cc1cc(=O)n(-c2ccc(O)cc2)[nH]1 | -5 | -2 | 10 | i | -16
O=C(c1ccccc1)c1cnc[nH]1 | -1 | -8 | 13 | i | 8
CC1=NC(=O)C(N=Nc2ccccc2)N1c1ccccc1 (stereo unspecified) | 3 | 0 | -12 | i | 21
Cc1ccc(C)c(NC(=O)c2cc3ccccc3o2)c1 | -7 | -9 | 5 | i | 40*
C=CCOc1ccc(CNc2ccc3[nH]c(=O)[nH]c3c2)cc1OC | -16 | 104* | -6 | + | 7
O=C(/C=C/c1ccccc1)c1ccccc1 | -2 | -1 | -11 | i | -22
N#Cc1cc2c(=O)n3ccccc3nc2n(Cc2ccco2)c1=NC(=O)c1ccco1 | -9 | ? | 41* | i | 7
COc1ccc(Cl)cc1S(=O)(=O)NC(C)C(=O)NCc1cccnc1 (stereo unspecified) | 5 | 6 | 8 | i | 19
NC(=O)C[C@H](N)c1cn([C@@H](CC(N)=O)C(=O)N2CCNCC2)nn1 | -4 | / | 4 | / | 10
SMILES | MT1-MMP act inh | eIF4H FP inh | MLLE-PAM2 inh | PABP FP inh | SKN-1 block
COc1ccc(NC(=S)c2ccncc2)cc1 | 3 | -6 | 22 | i | 0
Cc1noc(/C=C/Nc2ccc(F)cc2F)c1[N+](=O)[O-] | -1 | 70 | 50* | i | 11
Fc1ccc(-c2nnc(-c3ccc4ccccc4c3)o2)cc1 | -4 | / | -3 | / | 43*
COc1cc(/C=C2\S/C(=N/S(=O)(=O)Cc3ccccc3)NC2=O)c([N+](=O)[O-])cc1OC | -7 | 1 | 23 | i | -22
CCCCCCn1c(N2CCC(C(N)=O)CC2)nc2c1c(=O)n(C)c(=O)n2C | 0 | 2 | -12 | i | 45*
C#CCOCCOCCOCCNc1nc(N2CCN(C(=O)[C@H]([C@@H](C)CC)n3cc([C@@H](N)CO)nn3)CC2)nc(N2CCN(C(=O)[C@H]([C@@H](C)CC)n3cc([C@@H](N)CC(C)C)nn3)CC2)n1 | -7 | ? | 41* | ? | 4
Cc1cc2cc(CNC(=O)c3ccc(C)c([N+](=O)[O-])c3)ccc2[nH]1 | 15 | 10 | 43* | i | 11
CC1CC(C)(C)OC(C[N+]2(C)CCCCC2)O1 (stereo unspecified) | -2 | 0.6* | -132 | + | -4
Cc1c(C(=O)Nc2cccnc2Cl)oc2ccccc12 | 0 | -2 | 24 | i | 21
c1cc(-c2ccc(CN3CCOCC3)cc2)n2ccnc2c1 | 3 | / | -21 | / | 5
Nc1nc(-c2ccc(Oc3ccccc3)cc2)cs1 | 1 | -4 | 1 | i | 44*
COc1ccc(C(=O)O)cc1NC(=S)NC(=O)/C=C/c1ccc(C(C)C)cc1 | 1 | -4 | 39* | i | -10
CCOC(=O)C(=O)N/N=C/c1ccco1 | 2 | 94* | -6 | + | 14
CCCC(C(=O)NCC1CCCO1)N(Cc1ccccc1)C(=O)CNS(=O)(=O)c1ccccc1 (stereo unspecified) | 2 | -4 | -12 | i | 42*
CCOc1ccccc1N(CC(=O)NCCSc1ccccn1)S(=O)(=O)c1ccc(C)cc1 | 0 | 86* | 6 | + | -11
O=[N+]([O-])c1ccc(C2=NCCO2)cc1 | 1 | 5 | 11 | i | -3
Nc1ccc(-c2nc3ccccc3o2)cc1 | -18 | 50 | -17 | + | 26
CC1(Cc2ccc(OC(F)(F)F)cc2)C(=O)Nc2ccc(OC(F)(F)F)cc21 (stereo unspecified) | 0 | / | -1 | / | 38*
O=C(C[C@@H]1C/C=C\C[C@H](Cc2ccc(F)cc2)C(=O)OC[C@@H]2CCCN2C1=O)N[C@H](CO)Cc1ccccc1 | 6 | / | -4 | / | -18
O=C(COC(=O)c1cccc(S(=O)(=O)N2CCc3ccccc3C2)c1)NCc1ccco1 | -1 | 87* | -20 | + | -6
Cc1ccc(S(=O)(=O)NC2=C(N3CCN(Cc4ccccc4)CC3)C(=O)c3ccccc3C2=O)cc1 | 7 | -5 | 1 | i | 5
COCCNC(=S)N(CCO)Cc1cc2cc3c(cc2[nH]c1=O)OCCO3 | -1 | 6 | 39* | i | 5
CCN(c1c(C)n(C)n(-c2ccccc2)c1=O)S(C)(=O)=O | -1 | 7 | 52* | i | -23
COc1ccc(S(=O)(=O)NCc2ccc3c(c2)cc(C)n3C)cc1 | 46 | 64* | 49* | + | 56
Cn1cc([C@@H]2C[C@H]3CN(Cc4cccc(Cl)c4)C(=O)[C@]34CCCN24)c2ccccc21 | 35 | 18 | -48 | i | 35*
O=C1c2cccc3cccc(c23)C(c2nc3ccccc3[nH]2)N1C1CC1 (stereo unspecified) | 2 | / | / | / | -4
CCOc1ccc(-c2cc(C(=O)Nc3ccc(F)cc3)[nH]n2)c(C)c1 | -2 | / | -4 | / | -5
